Holding throughout (assay type): functional, cell-based
The subject of one assay is A549. Briefly: Cytotoxicity against human A549 cells by MTT assay. The method, boiled down: (§1)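 Human tumour lines (A549 lung adenocarcinoma, BGC-823 stomach cancer, Bel 7402 hepatoma, HCT-8 colon cancer, HeLa) were exposed to the compounds and viability was read by MTT. Potency was expressed as IC50 in μg/mL.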
Background: Tetrazolium assays rely on reduction of a dye to a coloured formazan, in cell work by metabolically active cells.

For a further assay, the system named is BGC-823. The assay is described as follows: Cytotoxicity against human BGC823 cells by MTT assay. The gist of the method: as §1
A further assay has as its system HCT-8. The assay is described as follows: Cytotoxicity against human HCT8 cells by MTT assay. The gist of the method:
as §1

For another assay, the system named is HeLa. The assay is described as follows: Cytotoxicity against human HeLa cells by MTT assay. The method, boiled down:
as §1

A further assay concerns Bel-7402. The assay is described as follows: Cytotoxicity against human Bel7402 cells by MTT assay. The method, boiled down: as §1

In brackets after ≈: the same amount, converted by molar mass.

Turning to `C=C1[C@]2(C)CC[C@@]1(C)c1cc(Br)c(C)cc1O2`, the IC50 in the assay with A549, in the assay on BGC-823, in the assay on HCT-8, in the assay on HeLa and in the assay with Bel-7402 was over 10 µg/mL throughout.
For `C=C1[C@](C)(O)CC[C@@]1(C)c1ccc(C)c(O)c1`, the IC50 with A549, in the assay with BGC-823, in the assay with HCT-8, in the assay with HeLa and in the assay on Bel-7402 was over 10 µg/mL each time.
Turning to `CC(C)=CCCC(C)(O)c1ccc(C)cc1` (stereo not given) [GOSSONOROL], the IC50 in the assay with A549, in the assay on BGC-823, in the assay with HCT-8, in the assay on HeLa and in the assay with Bel-7402 was over 10 µg/mL each time.
Take `Cc1ccc(C(C)(O)C/C=C/C(C)(C)O)cc1` (stereo not given): the IC50 in the assay with A549, with BGC-823, with HCT-8, with HeLa and with Bel-7402 was over 10 µg/mL each time.
In the case of `C=C1[C@](C)(O)CC[C@@]1(C)c1ccc(C)cc1`, the IC50 in the assay on A549, in the assay on BGC-823, in the assay on HCT-8, in the assay on HeLa and in the assay with Bel-7402 was over 10 µg/mL each time.
For `Cc1ccc([C@]2(C)CC[C@@H]3C[C@@]32C)cc1O`, the IC50 in the assay on A549, in the assay on BGC-823, in the assay with HCT-8, in the assay with HeLa and with Bel-7402 was over 10 µg/mL in each case.
Regarding `C=C1[C@](C)(O)CC[C@@]1(C)c1ccc(C)cc1O`, the IC50 in the assay with A549, in the assay on BGC-823, with HCT-8, in the assay with HeLa and in the assay with Bel-7402 was over 10 µg/mL each time.
Turning to `Cc1ccc([C@]2(C)CC[C@H](C(C)(C)O)O2)cc1`, the IC50 with A549, in the assay on BGC-823, in the assay with HCT-8, with HeLa and in the assay on Bel-7402 was over 10 µg/mL each time.
Regarding `Cc1cc2c(cc1Br)[C@]1(C)CC[C@H](C)[C@]1(C)O2` [APLYSIN], the IC50 with A549, in the assay with BGC-823, in the assay with HCT-8, with HeLa and with Bel-7402 was over 10 µg/mL each time.
As for `Cc1ccc([C@]2(C)CC[C@@H](C(C)(C)O)O2)cc1`, the half-maximal inhibitory concentration (IC50) with A549, in the assay on BGC-823, with HCT-8, with HeLa and in the assay on Bel-7402 was over 10 µg/mL throughout.
In the case of `CC1(C)[C@]23C[C@H](Br)[C@@](C)(Cl)C[C@@H]2O[C@]1(Br)[C@H](O)[C@H]1O[C@]13C` [JOHNSTONOL], the IC50 in the assay on A549, with BGC-823, with HCT-8, in the assay on HeLa and with Bel-7402 was over 10 µg/mL in each case.
Regarding `Cc1cc2c(cc1Br)[C@]1(C)CC[C@H](C)[C@]1(CO)O2` [APLYSINOL], the IC50 in the assay with A549, in the assay on BGC-823, in the assay on HCT-8, in the assay on HeLa and with Bel-7402 was over 10 µg/mL each time.
Turning to `Cc1cc2c(cc1O)C[C@]1(CC[C@@H]3C[C@@]31C)O2`, the IC50 in the assay with A549, with BGC-823, with HCT-8, with HeLa and in the assay with Bel-7402 was over 10 µg/mL in each case.
`Cc1cc(O)c([C@]2(C)CC[C@@H]3C[C@@]32C)cc1-c1cc([C@]2(C)CC[C@@H]3C[C@@]32C)c(O)cc1C` [LAUREBIPHENYL]: the IC50 worked out at 1.68 µg/mL (≈ 3.9 µM) in the assay with A549; 1.22 µg/mL (≈ 2.83 µM) in the assay with BGC-823; 1.77 µg/mL (≈ 4.11 µM) in the assay with HCT-8; 1.61 µg/mL (≈ 3.74 µM) in the assay with HeLa; 1.91 µg/mL (≈ 4.44 µM) in the assay with Bel-7402.

Broadly, the IC50 is the concentration needed to halve the response being measured. Lower therefore signals higher potency.

These data come from ChEMBL document CHEMBL1158789, “Sesquiterpenes from the red alga Laurencia tristicha” (J Nat Prod, 2005).
